# Diaphorase inh – diaphorase inhibitors and chemical oxidizers, primary screen, counter-screen for diaphorase-coupled primary assays, biochemical, uHTS, resorufin fluorescence; diaphorase resazurin-to-resorufin fluorescence, NADH, 16 min; bacterial (C. kluyveri) enzyme, not human; inhibition, % at 20 µM; hit rate 0.69% among 190,000; AID 1217, 2008;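 active means primary screen inhibition at 20 µM above a set limit, cut at about 50% in these data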;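 further: plate controls were DMSO with full reaction for no effect and wells lacking NADH for full effect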
#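 Assay system: diaphorase enzyme from Clostridium kluyveri. Quantity: enzyme working solution with 0.14 U/mL diaphorase. Schedule: reaction incubation of 16 min at room temperature. Technique: resorufin fluorescence, excitation 544 nm, emission 590 nm. Controls: No-NADH positive control and DMSO neutral control.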
# PfGluPho inh – PfG6PD enzyme inhibitors, primary screen, biochemical, fluorescence intensity, uHTS. inhibition, % at 20 µM. PfGluPho enzyme, NADPH resazurin-diaphorase fluorescence. AID 504690, 2011. hit rate 0.78% among 350,000;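 active means inhibition reaching at least a set limit at 20 µM in the primary screen, cut at about 59% in these data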;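 further: 0% = DMSO wells with substrate and 100% = DMSO wells lacking glucose-6-phosphate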
# G6PDH counter – L. mesenteroides G6PDH inhibitors, counter-screen for G6PDH-coupled screening assays, biochemical, Leuconostoc mesenteroides enzyme; hit rate 0.12% among 200,000; Purified L. mesenteroides G6PDH, diaphorase/resazurin coupled fluorescence, 45 min; glucose-6-phosphate dehydrogenase [Leuconostoc mesenteroides]; AID 1020, 2008; inhibition, % at 5 µM; in the data active means inhibition above about 50%
# HKDC1 inh – HKDC1 hexokinase inhibitors, primary screen, biochemical, fluorescence, uHTS; Q2TB90; recombinant HKDC1, G6PDH/diaphorase resazurin coupled fluorescence; inhibition, % at 20 µM; hit rate 0.16% among 340,000;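 active means inhibition above about 35% when tested at 20 µM, limit read from the data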;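 further: plate controls were DMSO wells with enzyme for no effect and DMSO wells lacking enzyme for full effect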
# Target sequence (Q2TB90 whole entry, looked up): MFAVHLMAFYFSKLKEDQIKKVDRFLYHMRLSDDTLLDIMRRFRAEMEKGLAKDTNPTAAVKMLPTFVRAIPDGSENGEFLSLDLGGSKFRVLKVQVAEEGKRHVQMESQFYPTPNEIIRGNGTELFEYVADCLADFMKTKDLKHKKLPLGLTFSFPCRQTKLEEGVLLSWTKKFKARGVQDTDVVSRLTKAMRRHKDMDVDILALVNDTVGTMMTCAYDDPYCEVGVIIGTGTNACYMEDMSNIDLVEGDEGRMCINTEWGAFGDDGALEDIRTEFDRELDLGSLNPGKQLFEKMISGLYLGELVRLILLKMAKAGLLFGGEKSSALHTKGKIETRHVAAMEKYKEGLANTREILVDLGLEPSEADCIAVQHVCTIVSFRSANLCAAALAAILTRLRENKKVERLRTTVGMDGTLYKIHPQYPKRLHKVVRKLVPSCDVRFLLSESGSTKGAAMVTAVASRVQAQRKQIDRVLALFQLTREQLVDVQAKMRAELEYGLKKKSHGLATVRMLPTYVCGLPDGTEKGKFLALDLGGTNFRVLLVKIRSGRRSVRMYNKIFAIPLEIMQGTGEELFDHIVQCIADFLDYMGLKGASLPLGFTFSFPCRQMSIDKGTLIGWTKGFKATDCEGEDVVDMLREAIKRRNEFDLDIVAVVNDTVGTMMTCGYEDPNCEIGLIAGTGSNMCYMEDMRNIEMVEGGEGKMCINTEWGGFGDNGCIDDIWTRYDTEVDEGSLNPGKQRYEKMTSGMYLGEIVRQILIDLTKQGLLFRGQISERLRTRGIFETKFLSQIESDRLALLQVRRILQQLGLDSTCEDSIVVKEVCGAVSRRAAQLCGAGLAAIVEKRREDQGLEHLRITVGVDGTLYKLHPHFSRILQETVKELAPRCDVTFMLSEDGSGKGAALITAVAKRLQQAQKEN
#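 Test system: recombinant HKDC1 (HK5) hexokinase enzyme, produced in-house / Doses: 20 µM test compound, 1% DMSO / Timing: 90 min, room temperature / Detection: G6PDH/diaphorase-coupled fluorescence, 1 mM NADP, 100 µM resazurin, 525/613 nm / Control set: DMSO wells with and without enzyme mix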
# TbHK1 inh – Trypanosoma brucei hexokinase 1 inhibitors, primary screen, biochemical, G6PDH-coupled NADH absorbance, MLSCN library; hexokinase 1 [Trypanosoma brucei]; recombinant TbHK1, G6PDH-coupled NADH A340; inhibition, % at 10 µM; hit rate 0.11% among 220,000; AID 1430, 2008;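 active means inhibition of 50% or more in the single-dose primary screen; inactive means inhibition below 50%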
# * = called active by the depositor; · = not tested or not shown. An excerpt weighted towards active compounds, which were near 1.2% of everything screened.
SMILES,Diaphorase inh,PfGluPho inh,G6PDH counter,HKDC1 inh,TbHK1 inh
CC(=O)c1c(C)n(C2CCCCC2)c2ccc(O)cc12,50.5*,-16.0,9.0,8.3,3.4
CS(=O)(=O)c1ccc(C2=C(CNC(=O)c3cccnc3)[C@H]3CC[C@@H](C2)N3Cc2ccco2)cc1,·,7.2,·,·,·
O=[N+]([O-])/C=C/c1c(Cl)cccc1Cl,·,101.3*,·,0.0,·
Nc1cc(C(=O)Nc2ccccc2F)ccc1N1CC2CC(C1)c1cccc(=O)n1C2 (stereo not given),·,50.2,·,·,·
COC1=C(C)C(=O)C2=C(C1=O)C(CO)N1C(C#N)C3CC4C(C1C2N1CCOC41)N3C (stereo not given),·,84.2*,·,32.3,·
CC(=O)c1ccc2c(c1)C1C(Cl)C(Sc3ccccc3[N+](=O)[O-])CC1C(C(=O)O)N2 (stereo not given),66.3*,35.4,-14.4,20.1,-9.9
COc1ccc(N2C(=O)NC(=O)/C(=C\c3ccc([N+](=O)[O-])s3)C2=O)cc1,33.1,63.1*,15.0,5.5,-6.5
COCCCNP1(=O)OCC(C)([N+](=O)[O-])CO1 (stereo not given),·,-11.2,·,8.0,·
CC12CCC(=O)C=C1CCC1C2CCC2(C)C1CCC2(O)CC#N (stereo not given),·,0.0,·,7.9,·
Oc1ccc2c3c1O[C@H]1[C@@H](O)CC[C@@]4(O)[C@@H](C2)N(CC2CCC2)CC[C@]314,·,0.3,·,-2.0,·
COC1=C(OC)[C@]23CCc4ccc(OC)c(OC)c4[C@]2(CCN3C)CC1=O,·,-11.7,·,0.3,·
COc1ccc2c(c1)CC1(CN2C)C(=O)NC(=O)N(CCc2ccccc2)C1=O (stereo not given),37.3,32.5,7.4,11.1,2.5
COc1ccc(N2C(=O)NC(=O)/C(=C/c3ccc([N+](=O)[O-])s3)C2=O)cc1,·,55.9,·,5.1,-16.1
CCN(CC)c1ccc(/C=C/[N+](=O)[O-])cc1,16.1,3.9,7.4,9.6,-5.0
Oc1ccccc1/C=N/NP(=S)(c1ccccc1)c1ccccc1,4.5,-10.7,2.1,2.0,6.6
CC1(CCO)C(=O)NC(=S)NC1=O,·,5.6,·,-9.6,·
CCOC(=O)c1cc2c(cn1)[C@@H](CCO)NC2,·,8.1,·,4.7,·
CSc1nc(N2CCN(C)CC2)c2ccccc2n1,56.8*,-4.9,6.7,1.6,-15.0
COc1cc(CN2CCCC(C(=O)c3sccc3C)C2)cc(OC)c1O (stereo not given),25.2,35.3,56.8*,9.6,-1.4
O=C1NC(=S)N(c2ccccc2)C(=O)/C1=C/c1ccco1,·,18.7,·,67.6*,·
O=C1C=Cc2ccccc2C1=O,78.4*,·,61.8*,·,40.8
CN(C)c1nc(-c2ccccc2)[n+](C)s1,5.0,53.8,1.5,-4.6,-5.1
O=[As](O)(O)c1ccc(N=Nc2ccc(O)cc2)cc1,·,-10.7,·,1.4,-74.4
CN[C@@H]1C[C@@H](c2ccc(Cl)c(Cl)c2)c2ccccc21,72.5*,·,9.2,·,·
O=C(O)c1cccc2c1NC(C(=O)O)C1CC(Sc3ccccc3[N+](=O)[O-])C(Cl)C21 (stereo not given),92.6*,13.8,0.7,5.5,-2.1
SMILES,Diaphorase inh,PfGluPho inh,G6PDH counter,HKDC1 inh,TbHK1 inh
c1ccc(CN2Cc3ccccc3-n3nncc3C2)nc1,·,-7.4,·,·,·
CCC(C)N1C(=O)NC(=O)C2(Cc3c(ccc4ccccc34)N(C)C2)C1=O (stereo not given),73.8*,44.4,40.6,28.6,5.0
CC(NCc1ccc(Cl)c(Cl)c1)C(O)c1ccccc1 (stereo not given),6.0,-4.3,0.8,-5.8,-0.4
COc1cc2c(c(OC)c1OC)-c1ccc(SC)c(=O)cc1C(NC(C)=O)CC2 (stereo not given),·,-1.5,·,-0.3,·
CC(=O)c1c(C)n(Cc2ccccc2)c2ccc(O)cc12,·,-11.4,·,8.7,-8.4
O=C1NC(=O)N(Cc2ccco2)C(=O)/C1=C/c1ccc(-c2cccc([N+](=O)[O-])c2)o1,30.1,90.1*,11.1,36.9*,23.4
COc1ccc(CN2C(=O)NC(=O)/C(=C/c3ccc([N+](=O)[O-])s3)C2=O)cc1,·,67.4*,·,13.2,-15.3
O=C1NC(=O)N(Cc2ccc(F)cc2)C(=O)/C1=C\c1ccc([N+](=O)[O-])s1,·,71.2*,·,12.0,-8.1
CC12CCC3c4ccc(OC(=O)N(CCCl)CCCl)cc4CCC3C1CCC2O (stereo not given),·,30.7,·,4.2,·
O=C(O)c1cc[c]([Hg][Cl])cc1,·,121.8*,·,3.9,·
CCCCn1c(NC(=O)c2ccco2)c(C(=O)OCC)c2nc3ccccc3nc21,66.1*,13.2,47.1,14.3,-13.6
CCn1nc(-c2cccs2)nc2c(=O)n(C)c(=O)nc1-2,-84.0,107.1*,58.4*,-30.5,·
Oc1ccc(/C=N/NP(=S)(c2ccccc2)c2ccccc2)cc1O,58.1*,-13.6,15.2,-2.4,-15.2
COc1cc(CN2CCCC(C(=O)c3sccc3C)C2)cc(Cl)c1O (stereo not given),8.2,39.2,21.0,-2.2,4.1
COC(=O)C1=C(c2ccc(-c3ccccc3)c(F)c2)C[C@@H]2CC[C@H]1N2C(=O)NCCOc1ccc(OC)cc1,·,13.2,·,2.4,·
COc1ccc(CCNC(=O)c2c(N)n(CCN3CCOCC3)c3nc4ccccc4nc23)cc1OC,51.0*,18.2,2.0,10.3,-25.9
Cc1cc(O)c2c(c1)C(=O)C13C(=C2O)C(=O)[C@H]2[C@@H](O)[C@@H]1[C@H]1[C@H](O)[C@@H]3C(=O)C3=C(O)c4c(O)cc(C)cc4C(=O)C312 (stereo not given in full),·,28.8,·,67.4*,·
CC1NC(=O)NC(=O)C1Br (stereo not given),·,8.1,·,-4.6,·
C[C@]12CCC3C(CC[C@H]4C[C@H](O)CC[C@]34C)C1[C@@H](O)[C@@H](O)[C@@H]2O (stereo not given in full),·,-1.8,·,-5.0,·
CC12CC(=O)C3C(CCC4CC(=O)C=CC43C)C1CCC2=O (stereo not given),·,-2.3,·,-4.1,·
NC(N)=Nc1ccc2[nH]c3c(c2c1)C[C@@]1(O)[C@H]2Cc4ccc(O)c5c4[C@@]1(CCN2CC1CC1)[C@H]3O5,·,96.6*,·,0.7,·
Oc1cc2c(cc1O)[C@H]1c3ccccc3CN[C@@H]1CC2,64.6*,·,31.4,·,·
NC(Cc1ccccc1Cl)c1nn[nH]n1 (stereo not given),·,-1.3,·,·,·
O=C1NC(=S)N(Cc2ccco2)C(=O)/C1=C\c1cccs1,90.1*,·,16.9,·,80.6*
COc1ccccc1N1C(=O)NC(=O)/C(=C/c2ccc([N+](=O)[O-])s2)C1=O,·,72.1*,·,8.5,-20.6
